Reference: ChEMBL document CHEMBL1138009, “3-[3-Fluoro-5-(5-pyridin-2-yl-2H-tetrazol-2-yl)phenyl]-4-methylpyridine: a highly potent and orally bioavailable metabotropic glutamate subtype 5 (mGlu5) receptor antagonist” (Bioorg Med Chem Lett, 2004)
pIC50, pKi: −log10 of the molar value.

Tests used:
[1] = molecular target: T1, Metabotropic glutamate receptor 5 (Rattus norvegicus, UniProt P31424); assay: Antagonistic activity against Metabotropic glutamate receptor 5 in [Ca2+] flux assay using glutamate (10 uM) as agonist; assay type: functional
T1 sequence (P31424 whole entry): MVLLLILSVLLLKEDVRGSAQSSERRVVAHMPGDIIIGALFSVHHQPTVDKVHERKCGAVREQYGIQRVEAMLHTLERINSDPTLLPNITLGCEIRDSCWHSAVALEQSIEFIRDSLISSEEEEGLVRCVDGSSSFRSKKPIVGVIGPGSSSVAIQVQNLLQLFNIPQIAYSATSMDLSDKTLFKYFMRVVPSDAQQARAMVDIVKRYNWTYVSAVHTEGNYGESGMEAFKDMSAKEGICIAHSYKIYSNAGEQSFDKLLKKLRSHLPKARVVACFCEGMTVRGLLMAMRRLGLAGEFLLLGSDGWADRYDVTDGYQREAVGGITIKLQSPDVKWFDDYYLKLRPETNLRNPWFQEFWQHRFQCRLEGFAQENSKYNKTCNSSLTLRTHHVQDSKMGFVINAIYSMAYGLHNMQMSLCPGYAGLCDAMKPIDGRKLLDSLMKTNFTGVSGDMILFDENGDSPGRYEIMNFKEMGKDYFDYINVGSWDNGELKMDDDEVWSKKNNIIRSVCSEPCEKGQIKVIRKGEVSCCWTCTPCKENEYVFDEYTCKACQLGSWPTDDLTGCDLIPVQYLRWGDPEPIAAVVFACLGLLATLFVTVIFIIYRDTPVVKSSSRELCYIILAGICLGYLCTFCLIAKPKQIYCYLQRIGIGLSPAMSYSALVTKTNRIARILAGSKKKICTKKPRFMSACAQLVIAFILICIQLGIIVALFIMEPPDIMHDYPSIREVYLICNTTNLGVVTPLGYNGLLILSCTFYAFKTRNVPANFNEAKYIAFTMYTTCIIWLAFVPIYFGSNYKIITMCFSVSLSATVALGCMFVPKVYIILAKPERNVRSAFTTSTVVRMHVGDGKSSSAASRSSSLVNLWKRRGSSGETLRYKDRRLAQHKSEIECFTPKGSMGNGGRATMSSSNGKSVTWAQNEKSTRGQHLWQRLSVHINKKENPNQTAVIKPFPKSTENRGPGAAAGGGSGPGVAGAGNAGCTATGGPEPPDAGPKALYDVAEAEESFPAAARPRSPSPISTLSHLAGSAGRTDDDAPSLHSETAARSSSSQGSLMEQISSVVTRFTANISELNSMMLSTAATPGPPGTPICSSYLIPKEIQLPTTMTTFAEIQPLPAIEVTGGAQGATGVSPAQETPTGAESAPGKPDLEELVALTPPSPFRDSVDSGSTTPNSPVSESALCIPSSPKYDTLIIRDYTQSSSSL
In short: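 Cell-based high-throughput functional assay; glutamate 10 μM as agonist; antagonism read as change in cytosolic Ca2+ by fluorescence detection; n = 2–4, SD ≈ ±25%.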

[2] = molecular target: T1, Metabotropic glutamate receptor 5; assay: Binding affinity towards Metabotropic glutamate receptor was determined by displacing [3H]3-methoxy-5-(pyridin-2-ylethynyl)pyridine from rat cortical membranes
In short: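 Radioligand displacement of [3H]-3-methoxy-5-(pyridin-2-ylethynyl)pyridine from rat cortical membranes by test compounds; n = 2–4, SD ≈ ±25%.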

[3] = Maximum concentration i.v. dosing at 2 mg/kg of 50% PEG400/H 20, po dosing at 10 mg/kg; assay type: ADME, organism-based; settings: rat, in vivo
[4] = Oral bioavailability i.v. dosing at 2 mg/kg of 50% PEG400/H 20, po dosing at 10 mg/kg; assay type: ADME, organism-based; settings: rat, in vivo
[5] = Plasma clearance i.v. dosing at 2 mg/kg of 50% PEG400/H 20, po dosing at 10 mg/kg; assay type: ADME, organism-based; settings: rat, iv, read-out: Clp
[6] = molecular target: Metabotropic glutamate receptor 5 (Rattus norvegicus) (UniProt P31424); assay: Effective dose against rat Metabotropic glutamate receptor 5 occupancy after i.p. dosing at 10 mg/kg of 50% PEG400/H 20; assay type: functional, organism-based; set-up: dose 10 mg/kg
Chain of Metabotropic glutamate receptor 5 (Rattus norvegicus) (P31424 21-1203 limits assumed): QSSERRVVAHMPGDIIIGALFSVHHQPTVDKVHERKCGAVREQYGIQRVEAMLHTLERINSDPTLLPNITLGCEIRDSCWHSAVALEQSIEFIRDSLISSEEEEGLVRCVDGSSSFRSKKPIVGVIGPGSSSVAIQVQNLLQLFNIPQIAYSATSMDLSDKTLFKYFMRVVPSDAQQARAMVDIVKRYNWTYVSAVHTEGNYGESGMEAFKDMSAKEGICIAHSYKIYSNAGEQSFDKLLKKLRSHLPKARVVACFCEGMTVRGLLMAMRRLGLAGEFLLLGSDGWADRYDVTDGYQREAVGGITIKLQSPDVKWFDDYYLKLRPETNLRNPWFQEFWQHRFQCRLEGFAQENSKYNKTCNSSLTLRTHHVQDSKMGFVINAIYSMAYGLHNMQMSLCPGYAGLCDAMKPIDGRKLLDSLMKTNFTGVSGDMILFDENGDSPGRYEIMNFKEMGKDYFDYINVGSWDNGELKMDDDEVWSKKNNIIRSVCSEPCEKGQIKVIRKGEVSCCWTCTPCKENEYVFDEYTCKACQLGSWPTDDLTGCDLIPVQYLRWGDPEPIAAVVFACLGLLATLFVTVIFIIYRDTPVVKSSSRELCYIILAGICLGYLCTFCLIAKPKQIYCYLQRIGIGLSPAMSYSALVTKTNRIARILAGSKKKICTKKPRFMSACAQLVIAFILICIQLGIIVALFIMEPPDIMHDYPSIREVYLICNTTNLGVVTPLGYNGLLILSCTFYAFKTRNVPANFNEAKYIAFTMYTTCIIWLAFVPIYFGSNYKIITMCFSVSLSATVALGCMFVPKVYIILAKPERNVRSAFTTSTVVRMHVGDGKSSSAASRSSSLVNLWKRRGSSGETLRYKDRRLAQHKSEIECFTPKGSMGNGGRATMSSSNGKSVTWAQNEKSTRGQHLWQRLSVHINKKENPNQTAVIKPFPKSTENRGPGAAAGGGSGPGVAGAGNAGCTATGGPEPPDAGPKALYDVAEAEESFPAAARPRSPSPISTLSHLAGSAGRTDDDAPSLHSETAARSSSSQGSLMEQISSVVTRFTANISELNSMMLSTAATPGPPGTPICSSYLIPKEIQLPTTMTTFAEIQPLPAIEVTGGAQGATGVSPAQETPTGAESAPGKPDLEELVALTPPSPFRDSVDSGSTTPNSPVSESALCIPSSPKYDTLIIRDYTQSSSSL
In short: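 Rat receptor occupancy: compound given 10 mg/kg intraperitoneally in 50% PEG 400/H2O, occupancy measured at 1 h; hippocampal and plasma levels also determined at 1 h.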

[7] = Half life i.v. dosing at 2 mg/kg of 50% PEG400/H 20, po dosing at 10 mg/kg; assay type: ADME, organism-based; settings: rat, in vivo
[8] = Oral bioavailability after i.v. dosing at 2 mg/kg of 50% PEG400/H 20, po dosing at 10 mg/kg; assay type: ADME, organism-based; settings: rat, in vivo

SMILES | pIC50 [1] | pKi [2] | also measured
Fc1cc(-c2ccccc2)cc(-n2nnc(-c3ccccn3)n2)c1 | 6.61 | 7.28 | 
Nc1ccncc1-c1cc(F)cc(-n2nnc(-c3ccccn3)n2)c1 | 6.97 | 7.70 | 
Nc1ccccc1-c1cc(F)cc(-n2nnc(-c3ccccn3)n2)c1 | 8.10 | 8.15 | 
Cc1ccc(-c2cc(F)cc(-n3nnc(-c4ccccn4)n3)c2)cc1 | < 5.52 |  | 
N#Cc1cccc(-c2cc(F)cc(-n3nnc(-c4ccccn4)n3)c2)c1 | 6.60 | 7.92 | 
Fc1cc(-c2ccncc2)cc(-n2nnc(-c3ccccn3)n2)c1 | 6.02 | 6.24 | 
Cc1cccc(-c2cc(F)cc(-n3nnc(-c4ccccn4)n3)c2)c1 | 5.83 |  | 
Cc1cncc(-c2cc(F)cc(-n3nnc(-c4ccccn4)n3)c2)c1 | 6.30 | 6.57 | 
Fc1cc(-c2cccnc2)cc(-n2nnc(-c3ccccn3)n2)c1 | 7.92 | 7.43 | 
N#Cc1cc(F)cc(-n2nnc(-c3ccccn3)n2)c1 | 8.40 | 7.85 | bioavailability [8]: 26%; clearance [5]: 17 mL/min/kg; T1/2 [7]: 2.9 h
Fc1cc(-c2ccccn2)cc(-n2nnc(-c3ccccn3)n2)c1 | 7.41 | 7.02 | 
N#Cc1ccccc1-c1cc(F)cc(-n2nnc(-c3ccccn3)n2)c1 | 8.22 | 8.40 | 

Further lines, with some results ahead:

pIC50 [1] | pKi [2] | SMILES | also measured
7.24 | 7.44 | Cc1ccc(-c2cc(F)cc(-n3nnc(-c4ccccn4)n3)c2)cn1 | 
6.92 | 7.64 | Cc1ccccc1-c1cc(F)cc(-n2nnc(-c3ccccn3)n2)c1 | 
7.51 | 7.62 | Cc1cccnc1-c1cc(F)cc(-n2nnc(-c3ccccn3)n2)c1 | 
8.30 | 8.70 | Cc1ccncc1-c1cc(F)cc(-n2nnc(-c3ccccn3)n2)c1 | Cmax [3]: 900 nM; bioavailability [4]: 12%; clearance [5]: 39 mL/min/kg; Occupancy [6]: 95; half-life [7]: 1.6 h
7.72 | 7.51 | Nc1cccnc1-c1cc(F)cc(-n2nnc(-c3ccccn3)n2)c1 | 
7.39 | 7.35 | Cc1ncccc1-c1cc(F)cc(-n2nnc(-c3ccccn3)n2)c1 | 
7.20 | 7.48 | Cc1cnccc1-c1cc(F)cc(-n2nnc(-c3ccccn3)n2)c1 | 
